PMC3343186 (Nature, 2012)

Columns and labels:
REV-ERBα = target: T1, REV-ERBα (Homo sapiens, UniProt P20393); format: cell-based; conditions: HEK293 cells, comparison with SR9011 and SR9009
T1 sequence (P20393 284-614 limits assumed): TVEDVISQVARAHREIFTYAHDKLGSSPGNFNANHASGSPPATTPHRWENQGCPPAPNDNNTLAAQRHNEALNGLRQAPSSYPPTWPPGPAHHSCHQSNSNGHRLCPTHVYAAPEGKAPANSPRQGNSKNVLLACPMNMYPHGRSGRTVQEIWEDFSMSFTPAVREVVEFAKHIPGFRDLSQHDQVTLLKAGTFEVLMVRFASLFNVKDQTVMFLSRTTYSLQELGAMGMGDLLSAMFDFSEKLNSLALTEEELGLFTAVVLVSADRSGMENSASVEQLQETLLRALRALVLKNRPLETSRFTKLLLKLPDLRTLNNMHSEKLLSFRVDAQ

[1] = cited from earlier work
C57Bl6 mice [2] = assay: Circadian wheel running activity under constant darkness; format: in vivo; conditions: single dose 100 mg/kg i.p. at CT6
Method in brief: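 C57Bl6 mice in wheel cages were kept 7 days on 12h:12h L:D, then moved to constant darkness. After 12 days in D:D, mice received a single i.p. injection of vehicle or test compound at CT6.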

C57Bl6 mice [3] = assay: Circadian locomotor activity under L:D; format: in vivo; conditions: L:D 12h:12h, single injection
Method in brief: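 Wheel-running actograms were recorded in C57Bl6 mice kept on 12:12 L:D after single i.p. injections of vehicle or test compound. The protocol was otherwise as in the constant-darkness wheel experiment. n=6-10.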

[4] = test system: diet-induced obese C57BL6 mice; assay: Diet-induced obese mice, 30-day treatment; format: in vivo; conditions: DIO C57Bl6 mice, 100mg/kg i.p. b.i.d., 30 days
[5] = test system: metabolic genes in DIO mice tissues; assay: Metabolic gene expression in liver, WAT and skeletal muscle of DIO mice; format: in vivo; conditions: 100mg/kg i.p. b.i.d., 30 days
Method in brief: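 Diet-induced obese C57BL6 mice, 20 weeks old, had 14 weeks on high-fat diet (20% carbohydrate, 60% fat) and continued on it under twice-daily i.p. dosing. Liver, WAT and skeletal muscle mRNA was quantified by QPCR, normalised to Cyclophilin b. n=6-10.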

lean C57Bl6 mice = assay: Fasting plasma TG and Chol in lean C57Bl6 mice; format: in vivo; conditions: 100 mg/kg i.p. b.i.d., 10 days
Method in brief: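 Lean C57Bl6 mice were given 100 mg/kg i.p. twice daily at CT0 and CT12 for 10 days, then fasting plasma triglycerides and total cholesterol were measured. Mean ± s.e.m., n=6-10.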

ob/ob mice = assay: ob/ob mice, 12-day dosing; format: in vivo; conditions: 100 mg/kg i.p. b.i.d., 12-days
Method in brief: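 Leptin-deficient ob/ob mice were dosed 100 mg/kg i.p. twice daily for 12 days. Body weight and body fat content were tracked; glucose and insulin tolerance were also assessed. Mean ± s.e.m., n=6-10.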

SCN explants (Per2:luc) = assay: Bioluminescence of SCN explants from Per2:luc reporter mouse; format: cell-based; conditions: 5 μM
[6] = test system: REV-ERB responsive genes in the liver; assay: Expression of REV-ERB responsive genes in liver after 6-day dosing; format: in vivo, mice; conditions: various doses i.p., b.i.d., 6-days
[7] = test system: core clock genes in the hypothalamus; assay: Core clock gene expression in hypothalamus; format: in vivo, mice
Balb/c or C57Bl6 mice = assay: Body weight and fat mass in lean mice on chronic dosing; format: in vivo
Method in brief: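 Balb/c mice given 100 mg/kg i.p. twice daily at CT0 and CT12 for 12 days; body weight and fat mass followed over treatment. Mean ± s.e.m., n=6-10 mice.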

C57Bl6 mice [8] = assay: Comprehensive laboratory animal monitoring system; format: in vivo
Method in brief: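 C57Bl6 mice in CLAMS cages were dosed 100 mg/kg i.p. twice daily at CT0 and CT12 for 10 days. Oxygen consumption (VO2) and RER were recorded across diurnal and nocturnal phases. Fat mass was measured by DEXA after the run. Mean ± s.e.m., n=6-10.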

[9] = test system: clock and metabolic genes in the liver; assay: Circadian gene expression in liver after single dose; format: in vivo, mice
Method in brief: (§1)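 Male C57BL6 mice, 8-10 weeks, housed on 12h:12h L:D or in constant darkness, received a single 100 mg/kg i.p. dose at CT0. Groups (n=6) were sacrificed at CT0, CT6, CT12 and CT18; tissue mRNA measured by real-time QPCR. Data double plotted; mean ± s.e.m.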

[10] = test system: metabolic genes in skeletal muscle; assay: Circadian gene expression in skeletal muscle after single dose; format: in vivo, mice; conditions: single dose 100 mg/kg i.p. at CT0
Method in brief: as §1

[11] = test system: metabolic genes in white adipose tissue (WAT); assay: Circadian gene expression in white adipose tissue after single dose; format: in vivo, mice
Method in brief: as §1

[12] = D:D, 100 mg/kg i.p. single dose at CT0
[13] = C57Bl6 mice, 100mg/kg i.p. b.i.d., 10 days
[14] = single dose 100 mg/kg i.p. at CT0

## CC(C)(C)OC(=O)CN(Cc1ccc(Cl)cc1)Cc1ccc([N+](=O)[O-])s1 [GSK4112]
REV-ERBα
  activity in GAL4-REV-ERBα and GAL4-REV-ERBβ cotransfection assays: limited activity
[1]
  plasma exposure: no plasma exposure

## CCOC(=O)N1CCC(CN(Cc2ccc(Cl)cc2)Cc2ccc([N+](=O)[O-])s2)C1 (centres unmarked) [SR9009]
C57Bl6 mice [2]
  locomotor activity during the subject dark phase: loss of the subsequent active period
C57Bl6 mice [3]
  delay in the onset of locomotor activity: 1 to 3 h
[4]
  decrease in plasma insulin levels (trend): 35%
  decrease in plasma leptin: 80%
[4]; fasting
  decrease in plasma total cholesterol (Chol): 47%
  decrease in plasma triglycerides (TGs): 12%
  reduction of plasma glucose: 19%
  reduction of plasma non-esterified fatty acids (NEFA): 23%
[4]; plasma
  decrease in proinflammatory cytokine IL-6: 72%
[5]
  Cpt1b expression in skeletal muscle: induced the expression
  Fasn expression in liver: significant decrease
  Hk1 expression in skeletal muscle: induced the expression
  Hmgcr expression in liver: significant decrease
  Pkm2 expression in skeletal muscle: induced the expression
  Ppargc1b expression in skeletal muscle: induced the expression
  Scd1 expression in liver: significant decrease
  Srebf2 expression in liver: significant decrease
  Ucp3 expression in skeletal muscle: induced the expression
  expression of genes encoding enzymes involved in TG synthesis in WAT: decrease in expression
Lean C57Bl6 mice
  plasma total cholesterol: reduce the levels
  plasma triglycerides: reduce the levels
ob/ob mice
  glucose or insulin tolerance: no significant alterations
  weight gain: suppressed the degree of weight gain

## CCCCCNC(=O)N1CCC(CN(Cc2ccc(Cl)cc2)Cc2ccc([N+](=O)[O-])s2)C1 (centres unmarked) [SR9011]
SCN explants (Per2:luc)
  amplitude of the oscillations in SCN explants: suppressed the amplitude
  circadian oscillations in SCN explants: reversible inhibition of circadian oscillations
  period of the oscillations in SCN explants: no effect on the period
[6]
  Cyp7a1 expression in liver: dose-dependently suppressed
  Serpine1 expression in liver: dose-dependent suppression
C57Bl6 mice [2]
  locomotor activity during the subject dark phase: loss of the subsequent active period
C57Bl6 mice [3]
  delay in the onset of locomotor activity: 1 to 3 h
[7]; D:D conditions
  circadian pattern of Rev-erbα expression in hypothalamus: completely suppressed
[7]; [12]
  Bmal1 expression in hypothalamus: left shift in the phase
  Cry2 expression in hypothalamus: suppressed
  Per2 expression amplitude in hypothalamus: enhanced
  circadian pattern of expression of Npas2 in hypothalamus: completely eliminated
  pattern of expression of Clock in hypothalamus: enhanced amplitude of the oscillation
[7]; L:D conditions
  circadian pattern of Rev-erbα expression in hypothalamus: no effect
Balb/c or C57Bl6 mice; 100mg/kg, i.p., b.i.d., 12 days
  body weight and fat mass: weight loss due to decreased fat mass
Balb/c or C57Bl6 mice; chronic administration, data not shown
  food intake: not affected
C57Bl6 mice [8]; [13]
  increase in nocturnal food consumption: 10%
  increase in oxygen consumption (VO2): 5%
  rate of food intake: no effect
  respiratory exchange ratio: no change
  total daily food intake: no effect
C57Bl6 mice [8]; C57Bl6 mice, 100mg/kg i.p. b.i.d., 10 days, x-axis beam breaks
  decrease in movement: 15%
C57Bl6 mice [8]; after 10-day CLAMS experiment
  fat mass (DEXA) vs. vehicle: decrease in fat mass
[9]; single dose
  Nampt gene expression in the liver: suppressed the circadian rhythm
  Nocturnin (Ccrn4l) expression in hepatic tissue: suppression
[9]; [14]
  Bmal1 expression in liver: unaffected
  Cyp7a1 expression in liver: decreased
  Fasn expression in liver: phase shifted
  Npas2 expression in liver: unaffected
  Per2 expression pattern in liver: altered
  Ppargc1a circadian expression in liver: suppressed
  Ppargc1b circadian expression in liver: suppressed
  Scd1 expression in liver: suppressed
  Srebf1 expression in liver: suppressed
  Srebf2 expression in liver: decreased
[9]; single dose 100 mg/kg i.p. at CT0, acute model
  Hmgcr expression in liver: unaffected
[10]
  Cpt1b expression in skeletal muscle: elevated
  Hk1 expression in skeletal muscle: increase
  Pkm2 expression in skeletal muscle: increase
  Pppargc1b expression in skeletal muscle: elevated
  Ucp3 expression in skeletal muscle: elevated
[11]; single dose
  Nocturnin (Ccrn4l) expression in adipose tissue: suppression
[11]; [14]
  Dgat1 expression in WAT: suppressed
  Dgat 2 expression in WAT: suppressed
  Hsl expression in WAT: suppressed
  Mgat circadian expression in WAT: disturbed
  Plin1 expression in WAT: suppressed
Lean C57Bl6 mice
  plasma total cholesterol: reduce the levels
  plasma triglycerides: reduce the levels
